# SIRT5 inh = SIRT5 desuccinylase inhibitors, primary screen, biochemical, fluorescence imaging, single point, set 5 | Purified SirT5, succinyl-peptide AMC, trypsin-coupled fluorescence | inhibition, % at 15 µM | hit rate 1.1% among 330,000 | NAD-dependent protein deacylase sirtuin-5, mitochondrial (Homo sapiens), Q9NXA8 | AID 652115, 2013; in the data active means inhibition above about 15%; inconclusive means no clear call, values can overlap the other calls
# Target sequence (Q9NXA8 whole entry, looked up): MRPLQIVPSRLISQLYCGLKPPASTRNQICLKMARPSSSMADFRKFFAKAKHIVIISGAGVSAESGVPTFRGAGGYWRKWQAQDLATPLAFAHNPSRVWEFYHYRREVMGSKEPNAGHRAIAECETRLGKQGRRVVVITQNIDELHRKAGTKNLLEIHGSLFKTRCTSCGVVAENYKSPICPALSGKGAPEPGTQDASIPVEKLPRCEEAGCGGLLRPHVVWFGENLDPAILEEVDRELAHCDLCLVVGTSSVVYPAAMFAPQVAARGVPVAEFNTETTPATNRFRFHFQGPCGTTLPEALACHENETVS
# E-selectin induc = E-selectin induction in HUVECs, primary screen, imaging, HUVEC, immunofluorescence imaging, single point. P16581. normalized: neutral wells 0, TNF-alpha wells 100. activation, % at 7.58 µM. hit rate 0.37% among 260,000. AID 686992, 2013;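 active means mean E-selectin-positive cell signal at least 10% of the positive control, reached in at least 60% of replicates, without over 20% cell loss; inconclusive means no rule given, readout overlaps actives, possibly toxicity-flagged; inactive means the rest, including those meeting only one limit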
#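 Test system: HUVEC; input: 3,000 HUVEC/well; measured by: immunofluorescence imaging; read-out: % PE-positive cells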
# DENV2 CPE = inhibitors of DENV2 cytopathic effect, primary screen, cell-based, plate reader, single concentration. DENV2-infected cells, cytopathic effect rescue. CPE inhibition, % at 9.99 µM. hit rate 1.7% among 350,000. AID 651640, 2012; in the data active means CPE inhibition above about 20%, passing the limit was not always enough; inconclusive means no clear call, values can overlap the other calls; tested in BHK-21 cells
# Hits are given with their value; i = inactive; ? = inconclusive; nt = not tested or not shown. Hits are enriched below; roughly 2.8% of the tested compounds scored in any of these assays.
SMILES,SIRT5 inh,E-selectin induc,DENV2 CPE
C[C@H]1CN([C@@H](C)CO)C(=O)Cc2cc(NS(=O)(=O)c3ccccc3)ccc2O[C@@H]1CN(C)C,i,i,i
O=C1CCCCC(=O)[C@H](O)C[C@H](c2ccccc2)O1,i,i,i
Cc1ccc(S(=O)(=O)N(C)C[C@H]2Oc3ccc(NS(=O)(=O)c4cn(C)cn4)cc3C(=O)N([C@@H](C)CO)C[C@H]2C)cc1,nt,i,nt
C#Cc1ccc([C@H]2C=C(C(=O)OCC=C)O[C@@H](OCc3ccc(CO)cc3)C2)cc1,nt,i,i
CC=Cc1ccc2n(c1=O)C[C@H]1[C@H](CO)[C@@H](C(=O)Nc3nccs3)N(C(=O)CC)[C@@H]21 (mixture of isomers),i,i,58
C[C@H](CO)N1C[C@H](C)[C@H](CN(C)CC2CCCCC2)Oc2c(NC(=O)C3CC3)cccc2C1=O,i,i,35.8
CC(C(=O)Nc1ccc(F)c(F)c1F)N(C)Cc1cccs1 (stereo not drawn),16,i,i
CCCc1cn(CC[C@@H]2CC[C@H](NC(=O)C3CCCCC3)[C@@H](CO)O2)nn1,16,i,i
C[C@H]1CN([C@@H](C)CO)C(=O)c2cccc(NC(=O)Nc3ccc(C(F)(F)F)cc3)c2O[C@@H]1CN(C)C(=O)Nc1ccc(F)cc1,i,i,i
C[C@@H](NC(=O)C[C@@H]1C[C@H]2c3cc(NC(=O)C4CCOCC4)ccc3O[C@H]2[C@H](CO)O1)c1ccccc1,i,i,i
Cc1ccc(C)c(S(=O)(=O)N2CCN(C(=O)c3ccc(N4CCCC4)c([N+](=O)[O-])c3)CC2)c1,i,i,i
CC(C)(C)CC(=O)Nc1ccc(-c2cn3cccnc3n2)cc1,i,34,i
C[C@@H]1CN([C@H](C)CO)C(=O)c2cc(C#CC3CCCC3)cnc2O[C@@H]1CN(C)C(=O)Nc1ccccc1,i,i,i
CO[C@@H]1CN(C)C(=O)c2cc(NC(=O)NC(C)C)ccc2OC[C@H](C)NC[C@@H]1C,nt,i,nt
COc1ccc(C[C@@H]2CCn3cc(nn3)COC[C@@H](C(C)C)NC2=O)cc1,i,i,i
Cc1cccc(Nc2ccccc2C(=O)O)c1C,i,i,i
O=C(N[C@H]1CC[C@H](CCn2cc(-c3ccccc3)nn2)O[C@H]1CO)c1ccccc1F,i,i,i
Cc1cc(C(=O)N2CCCC(N3CCN(c4cccc(C(F)(F)F)c4)CC3)C2)no1 (stereo not drawn),i,i,?
O=C(CCN1CCCCC1)N[C@@H]1C=C[C@H](CC(=O)N2CCC(Cc3ccccc3)CC2)O[C@H]1CO,15,i,i
CCS(=O)(=O)N1CCCCN2[C@H](CO)[C@@H](c3ccc(C#Cc4ccccc4OC)cc3)[C@H]2C1,i,i,i
CC(C)NC(=O)Nc1ccc2c(c1)C(=O)N([C@H](C)CO)C[C@H](C)[C@@H](CN(C)Cc1ccncc1)O2,i,nt,i
CCCN1C[C@H](C)[C@H](OC)CN(C)C(=O)c2ccc(NC(=O)CC(F)(F)F)cc2OC[C@H]1C,i,i,i
C[C@H](CO)N1C[C@H](C)[C@@H](CN(C)S(=O)(=O)c2cccc(F)c2)Oc2ncc(C#CC3CCCCC3)cc2C1=O,30,nt,i
O=C(C[C@@H]1C=C[C@H](NC(=O)CN2CCOCC2)[C@@H](CO)O1)NCCc1ccccc1,i,i,i
Cc1noc(C)c1NC(=O)N[C@H]1CC[C@@H](CC(=O)NCCCN(C)C)O[C@H]1CO,16,i,i
SMILES,SIRT5 inh,E-selectin induc,DENV2 CPE
COCC(=O)N1CCCCN2[C@@H](CO)[C@H](c3ccc(-c4ccc(C)cc4)cc3)[C@@H]2C1,i,i,47
CN(C)C(=O)[C@@H]1[C@@H](CO)[C@@H]2Cn3c(ccc(-c4ccccc4F)c3=O)[C@H]1N2C(=O)c1ccccc1,i,i,i
CC1=C2[C@@H](c3ccccc3)OB(O)C[C@@H]2n2c(=O)n(-c3ccccc3)c(=O)n2C1,i,nt,i
COc1ccc(/C(N)=N/OC(=O)c2ccco2)cc1OC,i,nt,i
CCCNC(=O)C[C@H]1C[C@@H]2c3cc(NC(=O)CC4CC4)ccc3O[C@@H]2[C@@H](CO)O1,i,i,i
Cc1ccc(S(=O)(=O)Nc2ccc3c(c2)C(=O)N([C@H](C)CO)C[C@@H](C)[C@H](CN(C)S(C)(=O)=O)O3)cc1,i,i,i
C[C@H]1CN([C@@H](C)CO)C(=O)c2cccc(NC(=O)Nc3ccc(F)cc3)c2O[C@@H]1CN(C)C(=O)Nc1ccc(C(F)(F)F)cc1,i,i,57.1
CN(C)C(=O)C[C@H]1CC[C@H]2[C@@H](COc3ccc(NC(=O)Nc4cccc(Cl)c4)cc3C(=O)N2C)O1,i,i,i
Cc1noc(C)c1NC(=O)N[C@@H]1CC[C@@H](CCNC(=O)C2CCCC2)O[C@H]1CO,i,i,25
O=C1CC(N2CCN(c3ccccc3)CC2)C(=O)N1c1cccc(Br)c1 (stereo not drawn),i,nt,i
CNC(=O)C[C@@H]1CC[C@H]2[C@H](COc3ccc(NC(=O)Nc4cccc(F)c4)cc3C(=O)N2C)O1,nt,i,i
C[C@H]1CCCCO[C@@H](CN(C)Cc2ccccc2)[C@@H](C)CN([C@@H](C)CO)C(=O)c2cc(NC(=O)c3ccccc3)ccc2O1,nt,nt,i
COC(=O)/C=C/c1ccc(-n2cncn2)cc1,i,nt,i
CCCN(C)C[C@H]1OCCCC[C@@H](C)Oc2ccc(NS(=O)(=O)c3ccc(OC)cc3)cc2C(=O)N([C@H](C)CO)C[C@H]1C,i,i,i
COc1cc(CCCN2C(=S)NC[C@H]2Cc2ccc(O)cc2)cc(OC)c1OC,32,i,i
COCC(=O)N(C)C[C@@H]1[C@@H](c2ccccc2)[C@H](CO)N1C(=O)Cc1cccnc1,i,i,i
C[C@H](CO)N1C[C@H](C)[C@H](CN(C)C(=O)CN2CCOCC2)Oc2ncc(-c3cncnc3)cc2C1=O,nt,i,nt
Cc1ccccc1Nc1ccc2nonc2c1[N+](=O)[O-],29,nt,i
COc1ccc(S(=O)(=O)Nc2ccc3c(c2)C(=O)N([C@@H](C)CO)C[C@H](C)[C@@H](CN(C)C(=O)Cc2ccccc2)OCCCC[C@@H](C)O3)cc1,i,i,26
CCOc1ccc(C=NNc2ccc(S(=O)(=O)Nc3ccccc3C(=O)O)cc2[N+](=O)[O-])cc1,20,nt,i
C[C@H](CO)N1C[C@H](C)[C@@H](CN(C)C(=O)NC2CCCC2)Oc2cc(C#Cc3ccc(F)cc3)ccc2S1(=O)=O,i,i,i
